Calls of active or inactive are those of the source. The calls are words filed in the database; no cut-off is given here.
Assays:
[1] = biological target: Tyrosine-protein kinase Lyn (Homo sapiens) (UniProt P07948); test: Inhibition of LYN at 10 uM
[2] = biological target: 3-phosphoinositide-dependent protein kinase 1 (Homo sapiens) (UniProt O15530); test: Inhibition of PDK1 at 10 uM
[3] = biological target: RAF proto-oncogene serine/threonine-protein kinase (Homo sapiens) (UniProt P04049); test: Inhibition of […] phosphorylation in human U937 cells 1 to 10 uM after 1 hr by Western blot analysis; format: cell-based; conditions: U-937
Method in brief: (§1)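 U937 cells at 5 × 10^5/mL were exposed to compound for 1 h, then sonicated in SDS/DTT sample buffer with protease inhibitors plus 1 mM orthovanadate and pyrophosphate, and boiled 5 min. Blots were blocked in 5% milk, probed with primary antibody overnight at 4 °C and 1:2000 HRP secondary, and read by chemiluminescence. α-Tubulin reprobe served as loading control. Blots shown represent one of three experiments.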

[4] = biological target: Ribosomal protein S6 kinase alpha-5 (Homo sapiens) (UniProt O75582); test: Inhibition of MSK1 at 10 uM
U-937 [5] = test: Induction of apoptosis in human U937 cells assessed as early apoptotic cells at 3 uM after 18 hrs by annexinV-propidium iodide staining-based flow cytometric analysis (reference value: 4.3%); format: functional
[6] = biological target: c-Jun N-terminal kinase, JNK (Homo sapiens) (UniProt P45983+P53779+P45984); test: Inhibition JNK phosphorylation in human U937 cells at 1 to 10 uM after 1 hr by Western blot analysis; format: cell-based; conditions: U-937; method in brief: as §1
[7] = biological target: Insulin receptor (Homo sapiens) (UniProt P06213); test: Inhibition of INSR at 10 uM
DU-145 [8] = test: Induction of apoptosis in human DU145 cells assessed as early apoptotic cells at 20 uM after 24 hrs by annexinV-propidium iodide staining-based flow cytometric analysis (reference value: 3.8%); format: functional
[9] = biological target: Glycogen synthase kinase-3 beta (Homo sapiens) (UniProt P49841); test: Inhibition of GSK3-beta at 10 uM
U-937 [10] = test: Induction of apoptosis in human U937 cells assessed as late apoptotic cells at 10 uM after 18 hrs by annexinV-propidium iodide staining-based flow cytometric analysis (reference value: 7.8%); format: functional
DU-145 [11] = test: Induction of apoptosis in human DU145 cells assessed as viable cells at 20 uM after 24 hrs by annexinV-propidium iodide staining-based flow cytometric analysis (reference value: 89%); format: functional; conditions: DU-145, 24 h, read-out: Activity
[12] = biological target: Insulin-like growth factor 1 receptor (Homo sapiens) (UniProt P08069); test: Inhibition of IGF1R at 10 uM
[13] = biological target: Serine/threonine-protein kinase Chk2 (Homo sapiens) (UniProt O96017); test: Inhibition of CHK2 at 10 uM
[14] = biological target: MAP kinase-activated protein kinase 2 (Homo sapiens) (UniProt P49137); test: Inhibition of MAPKAPK2 at 10 uM
U-937 [15] = test: Cell cycle arrest in human U937 cells assessed as decrease in G1/G0-phase population at 10 uM after 24 hrs by propidium iodide staining-based flow cytometric analysis; format: functional
Method in brief: (§2)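 Cells cultured in RPMI 1640 with 10% FBS and treated 24 h at the indicated concentrations. Stained with propidium iodide for 4 h at 4 °C in the dark. Flow cytometry gave the percentage of cells in G₀/G₁, S, G₂/M and sub-G₁ phases.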

[16] = biological target: Fibroblast growth factor receptor 1 (Homo sapiens) (UniProt P11362); test: Inhibition of FGFR1 at 10 uM
U-937 [17] = test: Induction of apoptosis in human U937 cells assessed as late apoptotic cells at 3 uM after 18 hrs by annexinV-propidium iodide staining-based flow cytometric analysis (reference value: 7.8%); format: functional
[18] = biological target: RAF proto-oncogene serine/threonine-protein kinase (Homo sapiens) (UniProt P04049); test: Inhibition of raf-mediated MEK phosphorylation in human U937 cells at 3 uM after 1 hr by Western blot analysis; format: cell-based; conditions: U-937
Method in brief: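 Cells in RPMI 1640 with 10% heat-inactivated FBS, 37 °C, 5% CO2; treated in growing medium (DU145 24 h; U937 1 h at 5 × 10⁵/mL). Lysed by sonication in SDS sample buffer with protease inhibitors plus 1 mM orthovanadate and pyrophosphate, boiled 5 min. Blots blocked in 5% milk, primary antibodies 1:1000 overnight at 4 °C, HRP secondary 1:2000, chemiluminescence; α-tubulin loading control.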

[19] = biological target: Mitogen-activated protein kinase kinase kinase kinase 4 (Homo sapiens) (UniProt O95819); test: Inhibition of HGK at 10 uM
U-937 [20] = test: Growth inhibition of human U937 cells after 72 hrs by MTS assay in presence of 320 uM AMPK activator AICA; format: functional, cell-based
Method in brief: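 U937 cells exposed 72 h, with or without AICA 320 µM, then MTS added. Absorbance read at 490 nm, expressed as percentage of untreated controls. Data are mean percentage viability, n = 6, error bars SEM.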

[21] = Induction of apoptosis in human M12 cells assessed as necrotic cells at 20 uM after 24 hrs by annexinV-propidium iodide staining-based flow cytometric analysis (reference value: 1.7%); format: functional
[22] = biological target: Tyrosine-protein kinase ABL1 (Homo sapiens) (UniProt P00519); test: Inhibition of ABL at 10 uM
U-937 [23] = test: Cell cycle arrest in human U937 cells assessed as accumulation at S-phase after 24 hrs by propidium iodide staining-based flow cytometric analysis; format: functional; method in brief: as §2
[24] = biological target: Phosphatidylinositol 4,5-bisphosphate 3-kinase catalytic subunit alpha isoform (Homo sapiens) (UniProt P42336); test: Inhibition of PI3Kalpha at 10 uM
U-937 [25] = test: Induction of apoptosis in human U937 cells assessed as viable cells at 3 uM after 3 hrs by annexinV-propidium iodide staining-based flow cytometric analysis (reference value: 86.3%); format: functional; conditions: U-937, 3 h, read-out: Activity
DU-145 [26] = test: Induction of apoptosis in human DU145 cells assessed as late apoptotic cells at 20 uM after 24 hrs by annexinV-propidium iodide staining-based flow cytometric analysis (reference value: 5.1%); format: functional
[27] = Inhibition of P70S6K at 10 uM
[28] = biological target: 5'-AMP-activated protein kinase catalytic subunit alpha-2 (Homo sapiens) (UniProt P54646); test: Activation of AMPK in human U937 cells assessed as increase in phosphorylated AMPK level at 1 to 10 uM after 1 hr by Western blot analysis; format: cell-based; conditions: U-937
Method in brief: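 Cells at 5 × 10⁵/mL in growing medium, RPMI 1640 with 10% heat-inactivated FBS, 37 °C, 5% CO₂, exposed 1 h. Lysed by sonication in SDS sample buffer with protease inhibitors plus 1 mM orthovanadate and pyrophosphate, boiled 5 min. Immunoblot probed with rabbit polyclonal anti-phospho-AMPK (Thr172) 1:1000, HRP secondary, chemiluminescence. α-Tubulin reprobe as loading control. One of three independent experiments shown.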

U-937 [29] = test: Induction of apoptosis in human U937 cells assessed as late apoptotic cells at 3 uM after 3 hrs by annexinV-propidium iodide staining-based flow cytometric analysis (reference value: 8.6%); format: functional

RAF proto-oncogene serine/threonine-protein kinase (Homo sapiens), sequence (P04049 whole entry): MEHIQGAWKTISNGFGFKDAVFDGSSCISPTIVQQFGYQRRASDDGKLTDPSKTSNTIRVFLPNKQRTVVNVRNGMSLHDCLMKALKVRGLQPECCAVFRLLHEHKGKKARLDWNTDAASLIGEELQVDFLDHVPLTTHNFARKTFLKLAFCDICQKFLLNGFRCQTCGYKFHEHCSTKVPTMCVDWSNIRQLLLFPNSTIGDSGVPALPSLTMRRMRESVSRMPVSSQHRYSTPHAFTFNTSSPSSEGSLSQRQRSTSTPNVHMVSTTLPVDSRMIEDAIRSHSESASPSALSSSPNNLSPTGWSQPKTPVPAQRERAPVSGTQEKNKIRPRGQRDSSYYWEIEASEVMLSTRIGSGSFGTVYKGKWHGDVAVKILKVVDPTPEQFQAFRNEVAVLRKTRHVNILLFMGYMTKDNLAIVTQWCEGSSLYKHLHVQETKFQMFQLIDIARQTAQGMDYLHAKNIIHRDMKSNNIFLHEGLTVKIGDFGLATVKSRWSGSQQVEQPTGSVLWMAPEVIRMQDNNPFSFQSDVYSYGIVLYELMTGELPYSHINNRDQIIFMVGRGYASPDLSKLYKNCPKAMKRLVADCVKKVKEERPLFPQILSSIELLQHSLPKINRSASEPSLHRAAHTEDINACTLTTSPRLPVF
Fibroblast growth factor receptor 1 (Homo sapiens), sequence (P11362 22-822 limits assumed): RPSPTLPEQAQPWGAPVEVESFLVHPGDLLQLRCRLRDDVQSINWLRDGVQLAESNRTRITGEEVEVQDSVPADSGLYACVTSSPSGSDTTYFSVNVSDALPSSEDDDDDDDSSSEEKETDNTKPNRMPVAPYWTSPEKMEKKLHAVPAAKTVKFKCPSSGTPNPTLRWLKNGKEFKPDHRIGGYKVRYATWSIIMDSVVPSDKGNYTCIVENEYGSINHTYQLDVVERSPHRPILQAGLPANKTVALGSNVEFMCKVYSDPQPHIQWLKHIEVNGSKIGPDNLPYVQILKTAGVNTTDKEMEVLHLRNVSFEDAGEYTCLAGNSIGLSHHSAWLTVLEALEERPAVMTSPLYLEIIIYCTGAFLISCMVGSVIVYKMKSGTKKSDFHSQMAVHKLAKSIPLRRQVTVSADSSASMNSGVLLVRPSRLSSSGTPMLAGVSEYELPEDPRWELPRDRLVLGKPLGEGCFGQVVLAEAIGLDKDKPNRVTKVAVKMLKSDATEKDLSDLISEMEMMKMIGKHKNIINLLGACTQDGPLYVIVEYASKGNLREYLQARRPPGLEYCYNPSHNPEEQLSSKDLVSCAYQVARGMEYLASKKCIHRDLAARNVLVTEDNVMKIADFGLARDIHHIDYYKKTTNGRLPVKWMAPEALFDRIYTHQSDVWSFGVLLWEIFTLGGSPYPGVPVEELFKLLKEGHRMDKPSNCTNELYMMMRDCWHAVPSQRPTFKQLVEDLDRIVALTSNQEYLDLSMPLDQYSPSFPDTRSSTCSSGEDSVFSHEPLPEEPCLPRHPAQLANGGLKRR
Ribosomal protein S6 kinase alpha-5 (Homo sapiens), sequence (O75582 whole entry, looked up): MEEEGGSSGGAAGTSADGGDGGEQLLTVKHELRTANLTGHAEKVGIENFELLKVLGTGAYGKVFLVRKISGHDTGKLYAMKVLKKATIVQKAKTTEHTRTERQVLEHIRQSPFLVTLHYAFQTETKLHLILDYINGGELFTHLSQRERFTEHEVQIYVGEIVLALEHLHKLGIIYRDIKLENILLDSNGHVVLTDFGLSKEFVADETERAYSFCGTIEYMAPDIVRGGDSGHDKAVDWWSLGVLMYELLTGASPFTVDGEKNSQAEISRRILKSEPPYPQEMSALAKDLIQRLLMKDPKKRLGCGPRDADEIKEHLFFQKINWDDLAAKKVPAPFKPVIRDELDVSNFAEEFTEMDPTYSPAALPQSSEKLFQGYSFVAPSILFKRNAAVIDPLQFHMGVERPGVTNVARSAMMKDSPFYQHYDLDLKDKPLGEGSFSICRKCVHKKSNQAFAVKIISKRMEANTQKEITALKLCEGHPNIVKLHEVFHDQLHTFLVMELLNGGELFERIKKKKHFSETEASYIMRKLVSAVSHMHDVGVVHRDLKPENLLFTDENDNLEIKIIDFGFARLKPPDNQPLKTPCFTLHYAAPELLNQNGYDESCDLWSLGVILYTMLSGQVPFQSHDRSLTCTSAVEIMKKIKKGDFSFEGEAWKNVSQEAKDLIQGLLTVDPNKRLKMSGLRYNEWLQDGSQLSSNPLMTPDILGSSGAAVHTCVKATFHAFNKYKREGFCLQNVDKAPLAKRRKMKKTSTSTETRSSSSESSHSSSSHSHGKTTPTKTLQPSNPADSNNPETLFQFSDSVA
Insulin-like growth factor 1 receptor (Homo sapiens), sequence (P08069 31-736 limits assumed): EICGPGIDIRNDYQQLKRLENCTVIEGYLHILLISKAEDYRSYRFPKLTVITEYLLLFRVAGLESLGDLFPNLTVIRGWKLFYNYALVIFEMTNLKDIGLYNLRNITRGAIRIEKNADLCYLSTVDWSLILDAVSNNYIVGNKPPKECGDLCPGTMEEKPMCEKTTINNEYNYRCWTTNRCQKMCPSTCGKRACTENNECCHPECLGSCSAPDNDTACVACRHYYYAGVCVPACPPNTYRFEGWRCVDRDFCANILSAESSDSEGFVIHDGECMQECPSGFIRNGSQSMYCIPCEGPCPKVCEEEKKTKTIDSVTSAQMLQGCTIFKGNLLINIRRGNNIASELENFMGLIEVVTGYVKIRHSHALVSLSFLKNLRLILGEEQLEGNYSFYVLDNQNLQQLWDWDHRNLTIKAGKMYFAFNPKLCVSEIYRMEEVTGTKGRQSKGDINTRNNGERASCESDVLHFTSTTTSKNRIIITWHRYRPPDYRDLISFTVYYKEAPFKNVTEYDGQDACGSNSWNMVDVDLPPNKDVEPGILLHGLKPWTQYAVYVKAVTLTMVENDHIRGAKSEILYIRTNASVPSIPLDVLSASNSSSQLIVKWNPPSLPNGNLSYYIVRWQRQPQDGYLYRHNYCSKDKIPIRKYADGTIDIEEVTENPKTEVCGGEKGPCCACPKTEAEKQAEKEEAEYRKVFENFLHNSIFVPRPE
Insulin-like growth factor 1 receptor (Homo sapiens), sequence (P08069 741-1367 limits assumed): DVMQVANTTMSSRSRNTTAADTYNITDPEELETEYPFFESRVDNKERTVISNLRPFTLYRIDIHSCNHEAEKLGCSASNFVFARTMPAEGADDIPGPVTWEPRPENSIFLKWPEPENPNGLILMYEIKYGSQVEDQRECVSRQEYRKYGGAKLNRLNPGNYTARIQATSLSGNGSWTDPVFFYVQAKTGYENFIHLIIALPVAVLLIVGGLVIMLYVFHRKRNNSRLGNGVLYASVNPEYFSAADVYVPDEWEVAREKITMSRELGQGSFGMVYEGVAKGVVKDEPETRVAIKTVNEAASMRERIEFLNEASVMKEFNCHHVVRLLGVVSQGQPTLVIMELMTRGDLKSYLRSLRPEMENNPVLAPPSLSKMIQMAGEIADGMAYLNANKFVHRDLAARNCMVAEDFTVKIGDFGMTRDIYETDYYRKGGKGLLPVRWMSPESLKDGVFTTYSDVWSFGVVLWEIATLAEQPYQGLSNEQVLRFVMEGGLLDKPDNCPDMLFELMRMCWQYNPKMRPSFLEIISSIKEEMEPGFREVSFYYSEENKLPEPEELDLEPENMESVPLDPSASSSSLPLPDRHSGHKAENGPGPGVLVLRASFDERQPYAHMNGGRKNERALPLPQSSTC
MAP kinase-activated protein kinase 2 (Homo sapiens), sequence (P49137 whole entry, looked up): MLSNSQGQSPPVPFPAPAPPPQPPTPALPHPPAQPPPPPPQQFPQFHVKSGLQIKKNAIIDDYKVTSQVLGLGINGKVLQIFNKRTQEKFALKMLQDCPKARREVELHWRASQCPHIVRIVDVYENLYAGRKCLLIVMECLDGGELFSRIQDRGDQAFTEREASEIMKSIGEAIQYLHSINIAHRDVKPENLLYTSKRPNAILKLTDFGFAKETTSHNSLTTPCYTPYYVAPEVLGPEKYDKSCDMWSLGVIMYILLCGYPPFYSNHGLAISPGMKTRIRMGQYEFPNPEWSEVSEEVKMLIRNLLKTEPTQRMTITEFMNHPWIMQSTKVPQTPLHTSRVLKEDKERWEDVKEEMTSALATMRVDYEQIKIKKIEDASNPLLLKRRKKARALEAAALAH
Glycogen synthase kinase-3 beta (Homo sapiens), sequence (P49841 whole entry, looked up): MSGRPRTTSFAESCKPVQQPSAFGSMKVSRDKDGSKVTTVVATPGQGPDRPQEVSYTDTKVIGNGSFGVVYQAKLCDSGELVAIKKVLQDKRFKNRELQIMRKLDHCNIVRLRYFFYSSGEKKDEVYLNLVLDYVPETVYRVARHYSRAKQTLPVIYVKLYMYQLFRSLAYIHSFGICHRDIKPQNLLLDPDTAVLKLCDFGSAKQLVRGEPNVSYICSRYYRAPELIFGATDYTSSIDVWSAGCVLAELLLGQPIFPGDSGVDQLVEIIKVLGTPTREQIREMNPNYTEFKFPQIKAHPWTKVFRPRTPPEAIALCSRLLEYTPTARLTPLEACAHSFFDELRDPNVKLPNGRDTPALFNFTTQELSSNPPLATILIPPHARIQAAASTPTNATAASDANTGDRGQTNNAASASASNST
Serine/threonine-protein kinase Chk2 (Homo sapiens), sequence (O96017 whole entry): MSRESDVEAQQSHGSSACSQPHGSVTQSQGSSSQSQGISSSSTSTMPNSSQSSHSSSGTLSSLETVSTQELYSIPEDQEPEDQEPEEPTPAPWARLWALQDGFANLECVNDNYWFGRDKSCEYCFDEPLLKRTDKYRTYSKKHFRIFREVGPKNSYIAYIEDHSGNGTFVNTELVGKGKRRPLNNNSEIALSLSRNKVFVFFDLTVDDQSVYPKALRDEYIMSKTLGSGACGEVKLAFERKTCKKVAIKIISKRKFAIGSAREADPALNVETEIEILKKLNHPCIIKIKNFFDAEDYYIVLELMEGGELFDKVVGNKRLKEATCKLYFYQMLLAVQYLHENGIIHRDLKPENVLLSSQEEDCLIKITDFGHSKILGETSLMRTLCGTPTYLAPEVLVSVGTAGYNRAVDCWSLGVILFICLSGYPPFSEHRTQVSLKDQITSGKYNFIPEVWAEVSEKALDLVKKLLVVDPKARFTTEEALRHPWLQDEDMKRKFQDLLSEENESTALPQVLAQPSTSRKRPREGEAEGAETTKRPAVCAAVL

NCCN1C(=O)S/C(=C\CCC2CCCCC2)C1=O
inhibition [1]: 0%
inhibition [2]: -2%
inhibition [3]: Active
inhibition [4]: 6%
Activity (U-937 [5]): 3.5%
inhibition [6]: inactive
inhibition [7]: -2%
Activity (DU-145 [8]): 8.3%
inhibition [9]: 0%
Activity (U-937 [10]): 40.9%
viability at 20 µM (DU-145 [11]): 65.5%
inhibition [12]: -5%
inhibition [13]: 8%
inhibition [14]: 3%
Activity (U-937 [15]): Active
inhibition [16]: 3%
Activity (U-937 [17]): 5.7%
inhibition [18]: Active
inhibition [19]: -1%
growth inhibition (GI) (U-937 [20]): Active
Activity [21]: 5.2%
inhibition [22]: 6%
Activity (U-937 [23]): Dose-dependent effect
inhibition [24]: 45%
viability at 3 µM (U-937 [25]): 86.9%
Activity (DU-145 [26]): 23%
inhibition [27]: 5%
Activity [28]: Active
Activity (U-937 [29]): 7.7%
